Screens (PubChem)
PostGolgi yeast: growth inhibition of a yeast mutant, post-Golgi transport screen; 0.9% of 98,000 active; AID 739; inhibition, % at 10 µM; post-Golgi transport phenotypic cell assay;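 note: yeast cells grown in 1536-well plates; yeast grown about 18 h at 30C before absorbance read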
tolC growth inh: blocks growth of E. coli BW25113 tolC mutant; OD615; growth inhibition, % at 10 µM (by protocol); 2.2% of 65,000 active; AID 573;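 active = growth inhibition at or above a cutoff equal to the mean over every tested compound plus 3 SD, cut at about 60% in these data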;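 note: growth measured after 20 h incubation at 37 °C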
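test system = E. coli BW25113 ΔtolC::kan bacteria | medium = LB with kanamycin 50 µg/mL | signal = OD at 615 nm | schedule = 37 °C, 20 h exposure | evaluation = % inhibition of E. coli growth | compound dosing = one dose of 10 µM final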
PostGolgi ctrl: inhibits growth of the yeast control strain | 5% of 98,000 active | efflux-deficient yeast background strain, growth absorbance A615, 16 h | AID 738 | inhibition, % at 10 µM
PLAP act: activators of human placental alkaline phosphatase | 1.2% of 96,000 active | P05187 | activation fold at 20 µM | purified PLAP enzyme, luminescent substrate read-out; active compounds read high; in the data active = activation fold above about 2
Ecoli WT expand: blocks growth of wild type E. coli BW25113; AID 710; growth inhibition, % at 100 µM; 0.15% of 98,000 active; OD600 absorbance;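 active = growth inhibition above about 50% at one test dose, limit read from the data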;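 note: growth measured after 20 h incubation at 37 °C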
HePTP inh: blocks human HePTP tyrosine phosphatase; recombinant HePTP phosphatase activity, OD absorbance; 0.64% of 110,000 active; P35236; inhibition, % at 20 µM; AID 521; in the data active = inhibition above about 50%;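 note: plate controls were vehicle for no effect and reference inhibitor for full effect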
Target sequence (P35236 whole entry, looked up): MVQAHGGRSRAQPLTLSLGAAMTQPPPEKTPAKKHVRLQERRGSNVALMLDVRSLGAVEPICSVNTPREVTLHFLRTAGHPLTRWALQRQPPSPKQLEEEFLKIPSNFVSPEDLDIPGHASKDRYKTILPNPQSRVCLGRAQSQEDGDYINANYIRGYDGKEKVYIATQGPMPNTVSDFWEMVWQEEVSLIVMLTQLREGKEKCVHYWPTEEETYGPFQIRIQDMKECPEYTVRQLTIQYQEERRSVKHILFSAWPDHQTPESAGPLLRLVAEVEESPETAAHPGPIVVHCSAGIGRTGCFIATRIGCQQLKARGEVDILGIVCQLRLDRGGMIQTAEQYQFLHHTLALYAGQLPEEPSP
An asterisk follows results filed as active; nt = no result given. A selection: hits, their analogues and other compounds. The true share with any hit is near 5.4%. Cut-off read from the data, not from the text of the source, unless noted: active = inhibition above about 30%; inactive = the rest.

SMILES	PostGolgi yeast	tolC growth inh	PostGolgi ctrl	PLAP act	Ecoli WT expand	HePTP inh
Cc1cc(C)cc(OCC(=O)N2CCCCCC2)c1	-10.8	-4.2	33.9*	0.9	12.0	5.3
CCC(C)C(NC(=O)c1ccccc1NC(=O)c1ccc(OC)cc1)C(=O)NCc1ccco1 (stereo not given)	4.1	11.5	5.0	2.1*	6.0	0.1
CCC(=O)Nc1cccc(C(=O)/C=C/c2cc(Br)ccc2OC)c1	4.5	nt	80.6*	1.5	-13.0	nt
Cc1ccc(C(C)C)c(OCC(=O)Nc2ccc(OC(F)(F)F)cc2)c1	nt	nt	nt	nt	nt	83.0*
COc1ccc(CCNC(=O)C(=O)Nc2ccccc2C)cc1	nt	nt	nt	nt	nt	6.3
CC(NC(=O)/C(C#N)=C/c1cn[nH]c1-c1ccccc1)c1ccccc1 (stereo not given)	-4.2	nt	-1.2	1.8	2.0	nt
Nc1c(C(=O)NC2CCCCC2)nsc1C(=O)OCC(=O)NC1CCCCC1	-7.6	14.8	31.1*	1	-11.0	2.0
CCCNC(=O)C(C)n1c2ccccc2c2nc(=O)cc(C)n21 (stereo not given)	4.8	nt	32.8*	0.7	-2.0	nt
O=C(c1ccco1)N1CCN(Cc2ccc(Cl)cc2)CC1	-3.8	-1.2	35.2*	1	13.0	-2.6
CCOc1ccc(NC(=O)/C=C/c2cc(Br)cs2)cc1	nt	nt	nt	nt	nt	3.7
O=S(=O)(c1ccc2c(c1)OCCO2)N1CCN(Cc2ccc3c(c2)OCO3)CC1	0.4	6.0	31.4*	0.8	-8.0	6.6
COc1cnn(-c2ccc(C)cc2)c(=O)c1SCc1ccccc1	4.2	nt	4.5	0.9	5.0	nt
CC(C)(C)NC(=O)c1cccc(C(=O)Nc2cccc(O)c2)c1	nt	nt	nt	nt	nt	-0.6
CSCC[C@H](NC(=O)C1CCN(S(=O)(=O)c2ccc(C)cc2)CC1)C(=O)NCc1ccco1	-1.3	-8.2	30.9*	1.5	5.0	7.3
O=C(/C=C/c1ccc(F)cc1)c1ccccc1O	nt	nt	nt	nt	nt	-1.7
COC(=O)COc1ccc(/C=C(/C#N)C(=O)Nc2cccc(Br)c2)cc1OC	nt	nt	nt	nt	nt	-2.4
CCOC(=O)c1cc(CC)sc1NC(=O)Cc1ccsc1	6.9	73.0*	10.4	0.9	5.0	6.1
COc1ccc(COC(=O)C2=C(C)NC3=C(C(=O)CC(C)(C)C3)C2c2ccsc2)cc1 (stereo not given)	nt	nt	nt	nt	nt	1.2
CCSc1nnc(NC(=O)c2cc(C)nc3ccccc23)s1	-6.9	nt	39.1*	1	-3.0	nt
Cn1c(-c2cccs2)nc2c3ccccc3c3ccccc3c21	nt	nt	nt	nt	nt	-11.7
O=C(CSc1nc2ccccc2s1)c1ccc2ccccc2c1	nt	nt	nt	nt	nt	3.4
CC(=O)/C=C/c1ccc(-c2cccc([N+](=O)[O-])c2)o1	nt	nt	nt	nt	nt	15.4
Cc1cc(C)n2c(SC/C(O)=C(\C#N)c3nc4ccccc4[nH]3)nnc2n1	-0.2	-12.9	8.3	2*	-4.0	19.9
O=C1CS/C(=N\N=C\c2cn(Cc3ccc(Cl)cc3Cl)c3ccccc23)N1	nt	nt	nt	nt	nt	66.0*
CC1CCN(c2nc3ccccc3nc2C(C#N)S(=O)(=O)c2ccccc2)CC1 (stereo not given)	nt	76.4*	nt	nt	nt	-1.6
SMILES	PostGolgi yeast	tolC growth inh	PostGolgi ctrl	PLAP act	Ecoli WT expand	HePTP inh
CCN(CC)Cc1cc(NC2=NS(=O)(=O)c3ccccc32)ccc1O	nt	nt	nt	nt	nt	7.2
O=c1oc2c(CN3CCCCC3)c(O)ccc2cc1-c1nc2ccccc2[nH]1	nt	-5.4	nt	2.2*	nt	0.4
CC(C)(C)c1cc(C(=O)N/N=C/c2ccc([N+](=O)[O-])cc2)n[nH]1	nt	nt	nt	nt	nt	-17.1
CCc1nc(SCC(=O)N2CCCc3ccccc32)c2oc3ccccc3c2n1	11.4	nt	37.3*	0.9	-13.0	nt
CCC(=O)c1ccc(OCC(O)CN(CCc2ccccc2)Cc2ccccc2)cc1 (stereo not given)	6.1	nt	52.4*	1.3	-11.0	nt
NC(=O)NC(CCc1ccccc1)c1ccccc1 (stereo not given)	nt	nt	nt	nt	nt	3.8
COc1ccc(OC)c(-c2cc(C(=O)Nc3cc(C)on3)no2)c1	2.8	10.8	5.3	0.9	1.0	2.6
Cc1ccccc1-n1c(SC/C(O)=C(\C#N)c2nc3ccccc3[nH]2)nnc1-c1ccncc1	-1.6	-11.1	-0.9	1.8	0.0	4.8
O=C(OCc1ccc2c(c1)OCO2)c1cccc(S(=O)(=O)N2CCCCC2)c1	-4.9	nt	38.0*	1.5	-15.0	nt
COC(=O)c1cc2oc(C)cc2n1CC(=O)N(C)c1ccccc1	-2.6	2.7	21.9	0.9	4.0	6.6
COc1ccc(C)cc1NC(=O)C(=O)NCc1ccco1	nt	nt	nt	nt	nt	11.4
